Columns and labels:
[1] = tested on: N2a (Mus musculus); assay: Cytotoxicity against mouse N2a/APPsw cells assessed as cell viability at 1 uM after 24 hrs by MTT assay relative to control
[2] = tested on: N2a; assay: Antiamyloidogenic activity in mouse N2A cells transfected with human APP Swedish mutant assessed as amyloid beta (1 to 42) level at 1 uM after 24 hrs by ELISA relative to control
[3] = Cytotoxicity against mouse RAW264.7 cells assessed as cell viability at 10 uM after 24 hrs by MTT assay relative to control; type: cell-based; conditions: read-out: Activity
Procedure, shortened: (§1)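 RAW 264.7 cells given 0.5 mg/ml MTT in medium for 4 h, washed with PBS; formazan dissolved in DMSO, shaken 30 min, absorbance read at 570 nm against a 630 nm reference. Viability expressed relative to DMSO control.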

[4] = tested on: RAW264.7; assay: Antiinflammatory activity against mouse RAW264.7 cells assessed as LPS-induced nitrate production at 10 uM treated 30 mins before LPS challenge measured after 24 hrs by Griess reagent method relative to control
[5] = Cytotoxicity against mouse RAW264.7 cells assessed as cell viability at 100 uM after 24 hrs by MTT assay relative to control; type: cell-based; conditions: read-out: Activity
Procedure, shortened: as §1

[6] = tested on: RAW264.7; assay: Antiinflammatory activity against mouse RAW264.7 cells assessed as LPS-induced nitrate production at 100 uM treated 30 mins before LPS challenge measured after 24 hrs by Griess reagent method relative to control

Row | Structure (SMILES) | viability at 24 h, 1 µM [1] [%] | level, % of control at 1 µM [2] [%] | viability at 24 h, 10 µM [3] [%] | level, % of control at 10 µM [4] [%] | viability at 24 h, 100 µM [5] [%] | level, % of control at 100 µM [6] [%]
1 | CCC(CC)(C(=O)O)c1ccc(-c2ccccc2)c(F)c1 | 95.5 | 124 |  |  |  | 
2 | N#CC(F)c1ccc(-c2ccccc2)c(F)c1 (stereo unspecified) | 93.1 | 65.6 |  |  |  | 
3 | O=C(O)C(F)c1ccc(-c2ccccc2)c(F)c1 (stereo unspecified) | 98.7 | 91.8 | 92.7 | 81.5 |  | 
4 | NC(=O)C(F)(F)c1ccc(-c2ccc(F)cc2)c(F)c1 | 95.9 | 109 | 98.8 | 84.1 |  | 
5 | O=C(O)C1(c2ccc(-c3ccccc3)c(F)c2)CC1 | 103 | 69.5 |  |  | 101 | 60.7
6 | O=C(O)CC1=C/C(=C/c2ccc(SC(F)(F)F)cc2)c2ccc(F)cc21 |  | 99.4 | 104 | 1.7 |  | 
7 | N#CC(F)c1ccc(-c2ccc(F)cc2)c(F)c1 (stereo unspecified) | 69.4 |  | 84.5 | 65.3 |  | 
8 | O=C(OCCBr)C1(c2ccc(-c3ccc(C(F)(F)F)cc3)c(F)c2)CC1 |  |  |  |  | 113 | 14.7
9 | O=C(OCCO[N+](=O)[O-])C1(c2ccc(-c3ccc(C(F)(F)F)cc3)c(F)c2)CC1 |  |  |  |  | 128 | 42.8
10 | CSc1ccc(/C=C2/C=C(CC(=O)NCc3ccccc3)c3cc(F)ccc32)cc1 |  | 94.5 | 100 | 58.4 |  | 
11 | O=C(O)C1(c2ccc(-c3ccc(C(F)(F)F)cc3)c(F)c2)CC1 | 97.2 | 99.3 |  |  | 102 | 62.4
12 | C[S+]([O-])c1ccc(/C=C2/C=C(CC(=O)O)c3cc(F)ccc32)cc1 (stereo unspecified) |  | 95 | 104 | 91.6 |  | 
13 | CC(F)(C(=O)O)c1ccc(-c2ccccc2)c(F)c1 (stereo unspecified) | 101 | 98.8 | 99.7 | 80.8 |  | 
14 | NC(=O)C(F)(F)c1ccc(-c2ccccc2)c(F)c1 | 102 | 115 | 100 | 82.2 |  | 
15 | O=C(O)C(O)c1ccc(-c2ccccc2)c(F)c1 (stereo unspecified) | 101 | 82.5 | 89.1 | 59 |  | 
16 | COc1ccc2c(c1)c(CNCCO)c(C)n2C(=O)c1ccc(Cl)cc1 |  | 118 | 100 | 52.5 |  | 
17 | COc1ccc2c(c1)c(CC(=O)O)cn2C(=O)c1ccc(Cl)cc1 |  | 102 | 97.9 | 65.9 |  | 
18 | O=C(OCCBr)C1(c2ccc(-c3ccccc3)c(F)c2)CC1 |  |  |  |  | 109 | 18.9
